# CHT block = inhibitors of human choline transporter CHT. High affinity choline transporter 1 (Homo sapiens), Q9GZV3. CHT-expressing cells, membrane potential dye, choline response; stronger effect = lower value. B-score at 10 µM. 310,000 compounds, 0.86% hits. AID 488975, 2010;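 active means B-score over 3 SD under the library average, and starting fluorescence ratio not unusually high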;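 further: choline stimulus applied at its EC90 after an EC20 pre-addition; B-score computed on integrated fluorescence ratio after choline addition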
# CHT PAM = CHT positive allosteric modulators, primary screen, cell-based, membrane potential dye, choline EC20; CHT-expressing cells; stronger effect = higher value; LV-AA mutant CHT in HEK293 cells; 310,000 compounds, 0.49% hits; B-score at 10 µM;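 active means initial fluorescence not abnormally high and integrated response B-score, plate-corrected, over 3 SD above library mean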
# procasp3 activ = activators of human procaspase-3 D3A mutant, primary screen, biochemical, absorbance, PC-3 D3A mutant, single concentration; activation, % at 8.5 µM; 330,000 compounds, 0.11% hits; recombinant procaspase-3 D3A, Ac-DEVD-pNA absorbance 405 nm; AID 463141, 2010;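 active means activation above the mean of all tested compounds plus 3 SD, cut at about 21% in these data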;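 further: 0% = DMSO alone and 100% = DMSO wells spiked with extra 5 µM PC-3 D3A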
# Target sequence (P42574 whole entry D9A/D28A/D175A): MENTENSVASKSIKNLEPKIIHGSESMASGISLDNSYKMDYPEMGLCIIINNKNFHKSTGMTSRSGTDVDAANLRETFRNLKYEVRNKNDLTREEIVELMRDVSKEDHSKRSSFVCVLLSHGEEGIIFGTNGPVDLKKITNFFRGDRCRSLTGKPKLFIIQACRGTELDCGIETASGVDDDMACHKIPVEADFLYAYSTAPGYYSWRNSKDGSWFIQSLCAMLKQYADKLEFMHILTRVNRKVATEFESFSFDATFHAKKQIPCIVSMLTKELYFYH
#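 Compound: 8.5 µM single point, 0.8% DMSO / Material: Autoprocessing-dead procaspase-3 D3A mutant enzyme / Timing: 1 h preincubation plus 2 h reaction at 25 °C / Medium: Zinc-free HEPES/NaCl buffer with 0.01% Triton X-100 at pH 7.4 / Technique: 405 nm absorbance of p-nitroaniline, reads at 0 and 120 min / Repeats: one well per compound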
# proCasp7 act = procaspase-7 activators, primary screen, counter-screen for procaspase-3 activator project, biochemical, absorbance, HTS, human; recombinant procaspase-7, Ac-DEVD-pNA absorbance 405 nm; D23A/D198A/D206A triple mutant, cannot self-cleave; scale: DMSO 0, 5 µM enzyme 100; activation, % at 8.5 µM; 330,000 compounds, 0.093% hits;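 active means percent activation above the screen-wide mean plus 3 SD, cut at about 25% in these data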
#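 Detection: p-Nitroaniline absorbance at 405 nm, read at 0 and 120 min; system: Uncleavable procaspase-7 mutant enzyme; evaluation: % activation from two-timepoint absorbance difference, scaled to controls; times: 1 h enzyme–compound preincubation and 2 h substrate reaction, both 25 °C; buffer or medium: Zinc-free HEPES pH 7.4 with 300 mM NaCl, 0.01% Triton X-100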
# CHT act confirm = CHT activators, confirmation, cell-based, membrane potential dye, duplicate | CHT-expressing cells, membrane potential dye fluorescence (FDSS); % of choline EC20–EC90 response window; HEK293 expressing CHT LV-AA mutant; choline added at its EC20 | activation, % at 10 µM | 2,500 compounds, 91% hits | AID 504833, 2011 | shares compounds with CHT PAM;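 active means primary screen active, with duplicate mean activation above negative control mean plus 3 SD, cut at about 11% in these data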
# HEK293 MP dye = membrane potential response in parental HEK293 cells, counter-screen for CHT activator project, cell-based, membrane potential dye. ratio readout change at 10 µM, hits read low. shares compounds with CHT PAM. membrane potential dye fluorescence (FDSS); measured after EC20 choline addition. 2,500 compounds, 62% hits;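 active means duplicate-averaged ratio beyond 3 SD from buffer wells, up or down, though filed actives are nearly all decreases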
# Active calls of the source: *; i = inactive; x = no result shown. Sampled rows, rich in hits. Any-hit rate of the full collection: about 1.3%.
SMILES,CHT block,CHT PAM,procasp3 activ,proCasp7 act,CHT act confirm,HEK293 MP dye
CC[N+](CC)(CC)C/C=C/CN1CCCCC1,i,i,3,3,40*,-43*
Cc1cc(C(=O)Nc2nncs2)oc1C,i,i,0,8,x,x
CCn1cc(C(=O)OCC(=O)OC2CC(C)CCC2C(C)C)c(=O)c2ccc(C)nc21 (stereo unspecified),i,i,-3,1,31*,i
CCCCc1nnc(NC(=O)C2CC(=O)N(Cc3ccccc3)C2)s1 (stereo unspecified),i,i,2,-1,x,x
CCc1ccccc1NC(=O)NCc1ccc2c(c1)OCO2,i,i,0,1,x,x
CCCn1c(SCC(=O)Nc2ccccc2C(=O)NC2CC2)n[nH]c1=O,x,x,10,7,x,x
Cn1c(SCC(=O)NNC(=O)c2ccccc2Br)nnc1C(F)(F)F,x,x,6,-9,x,x
COc1ccc(CC(=O)OCC(=O)NCc2ccco2)cc1,i,7*,11,4,-6,i
COC(=O)c1ccc(/C=N/n2c(C)nc3ccccc3c2=O)cc1,i,i,4,4,x,x
COc1ccc(-c2nc3n(c2C)CCC3)cc1,i,6.4*,4,3,57*,-63*
CCN(CC)c1nc(N2CCN(C)CC2)nc2ccccc12,i,i,13,4,60*,-58*
COc1ccc(N/C(N)=N/c2nc(CSc3ccc(C)cc3)cc(=O)[nH]2)cc1,i,i,2,11,x,x
Cc1cc2sc3ccccc3c(=O)c2c(C)c1O,i,i,-10,2,x,x
CCOC(=O)CNC(=O)Cn1cnc2c(nnn2-c2ccc(OC)cc2)c1=O,i,i,6,3,x,x
CCN(CC)CCNc1nc2c(c(=O)[nH]c(=O)n2C)n1CC(O)COc1ccc(Cl)cc1Cl (stereo unspecified),i,9.5*,6,8,53*,-53*
COc1ccc(-c2cc3nc4n(c(=O)c3s2)CCC4)cc1,i,i,7,11,x,x
O=C(NC1CCCC1)C(c1ccncc1)N(C(=O)Cn1nnc(-c2ccccc2F)n1)c1cccc(F)c1 (stereo unspecified),i,i,3,-10,x,x
CCN1CCCC1CNC(=O)CSc1cc(=O)n(C)c2cc(Cl)ccc12 (stereo unspecified),i,i,5,13,50*,-34*
CCn1c(C)[n+](CCOCC[n+]2c(C)n(CC)c3cc(Cl)c(Cl)cc32)c2cc(Cl)c(Cl)cc21,i,6.7*,-8,-10,31*,-49*
CC1=Nc2cccc3cccc(c23)N1,i,i,9,-10,33*,-39*
CC(NC(=O)c1ccccc1Br)c1ccc2c(c1)CCCC2 (stereo unspecified),i,i,3,-1,x,x
CC(C)CC[n+]1ccccc1/C=C/c1ccc(N(C)C)cc1,i,12*,-4,-8,60*,i
FC(F)(F)COc1nc(OCC(F)(F)F)nc(N2CCN(c3ccccc3)CC2)n1,i,7.1*,6,5,31*,i
CCC(=O)N1CCN(c2ccc(NC(=O)COc3ccccc3[N+](=O)[O-])cc2)CC1,i,i,-1,4,x,x
CCc1ccccc1NC(=O)Cn1c(=O)n(-c2ccc(CC(=O)NCC3CCCO3)cc2)c(=O)c2ccccc21 (stereo unspecified),i,i,3,0,x,x
Cc1ccn2cc(-c3cccc(NS(C)(=O)=O)c3)nc2c1,i,6.3*,10,2,35*,-42*

# Screening data from PubChem BioAssay.
